The target of series [1] is T1, 11-beta-hydroxysteroid dehydrogenase 1 (Homo sapiens, UniProt P28845).
Series [2] deals with 11-beta-hydroxysteroid dehydrogenase 1 (Mus musculus, UniProt P50172). Kind of series: Inhibition of mouse recombinant 11beta-HSD1 assessed as conversion of [3H]cortisone to [3H]cortisol by SPA assay.
The target of series [3] is T1, 11-beta-hydroxysteroid dehydrogenase 1. This is another data set of the same source.
The nature of series [4]: Oral bioavailability in rat. Particulars: in vivo. The class given is ADME, organism-based.
Series [5] can be described thus: Clearance in rat. The class given is ADME, organism-based. Particulars: in vivo.
A short description of series [6]: Metabolic stability in human liver microsomes after 10 mins. In kind it is ADME, Microsome. The conditions noted are these: read-out: Stability. An outline of the steps:
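Test compound incubated with human liver microsomes. Percent parent remaining measured at 10 min.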

Series [7] addresses T2, 11-beta-hydroxysteroid dehydrogenase type 2 (Homo sapiens, UniProt P80365).
T2 sequence (P80365 whole entry): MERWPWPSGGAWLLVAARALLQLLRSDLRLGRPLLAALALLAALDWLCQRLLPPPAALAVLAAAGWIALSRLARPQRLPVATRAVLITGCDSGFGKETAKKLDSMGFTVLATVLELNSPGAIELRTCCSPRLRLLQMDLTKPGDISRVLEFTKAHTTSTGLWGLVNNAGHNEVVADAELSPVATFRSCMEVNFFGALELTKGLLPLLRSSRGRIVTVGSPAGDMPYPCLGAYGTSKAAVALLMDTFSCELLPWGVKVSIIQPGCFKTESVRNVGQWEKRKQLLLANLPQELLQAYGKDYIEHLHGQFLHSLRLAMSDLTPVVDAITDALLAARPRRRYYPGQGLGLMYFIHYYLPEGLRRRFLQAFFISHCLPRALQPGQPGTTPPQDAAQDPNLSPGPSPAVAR
Kind of series: Inhibition of 11beta-HSD2.

11-beta-hydroxysteroid dehydrogenase 1 (Mus musculus, UniProt P50172), sequence (P50172 whole entry): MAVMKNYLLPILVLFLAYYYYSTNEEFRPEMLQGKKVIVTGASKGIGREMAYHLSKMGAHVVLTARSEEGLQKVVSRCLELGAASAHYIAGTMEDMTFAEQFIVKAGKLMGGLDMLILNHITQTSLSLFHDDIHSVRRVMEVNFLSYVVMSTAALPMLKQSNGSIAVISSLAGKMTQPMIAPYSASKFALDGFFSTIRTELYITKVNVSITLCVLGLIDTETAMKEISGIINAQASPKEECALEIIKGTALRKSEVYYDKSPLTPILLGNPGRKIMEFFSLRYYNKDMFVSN
T1 sequence (P28845 whole entry): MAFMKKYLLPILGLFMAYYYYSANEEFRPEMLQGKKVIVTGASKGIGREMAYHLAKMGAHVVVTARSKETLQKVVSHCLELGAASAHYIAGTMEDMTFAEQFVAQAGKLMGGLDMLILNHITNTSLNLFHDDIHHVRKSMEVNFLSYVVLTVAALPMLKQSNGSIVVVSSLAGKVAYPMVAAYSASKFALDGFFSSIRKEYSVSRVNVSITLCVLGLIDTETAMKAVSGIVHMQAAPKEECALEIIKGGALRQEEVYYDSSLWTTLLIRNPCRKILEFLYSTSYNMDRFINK

A word on the IC50: it is the concentration at which inhibition is half-maximal. Turning to `FC(F)(F)c1cccnc1N1CCN(Cc2ccccc2)CC1`, the IC50 is 550 nM in series [1], more than 1000 nM in series [2] and 1930 nM in series [3].

One may read the bioavailability as dose-corrected exposure relative to a reference, in per cent. Low readings indicate poor availability, high ones good availability. For orientation: clearance means a measure of how efficiently the substance is removed, as volume per time. Low readings indicate inefficient removal, high ones efficient removal. `CC(C)(C)c1ccc(S(=O)(=O)N2CCN(c3ccc([N+](=O)[O-])cc3)CC2)cc1`: in series [4], the bioavailability was determined as 7%. In series [5], this molecule gave a clearance of 16.7 mL/min/kg. In addition, the figures for the IC50 in series [1], in series [2] and in series [3] were 10 nM, 161 nM and 247 nM, respectively. Further, the remaining at 10 min in series [6] turned out to be 90%.

As for `Cc1ccc(S(=O)(=O)N2CCN(c3ncccc3C(F)(F)F)CC2)cc1`, the IC50 is more than 10000 nM in series [7], 16 nM in series [1], 32 nM in series [2] and 461 nM in series [3].

Consider `CCc1ccc(S(=O)(=O)N2CCN(c3ncccc3C(F)(F)F)CC2)cc1`, for which the IC50 in series [1] was 18 nM; in series [2], 53 nM; in series [3], 510 nM.

On to `O=S(=O)(c1ccc2ccccc2c1)N1CCN(c2ncccc2C(F)(F)F)CC1`, for which, in series [2], the IC50 turned out to be 11 nM.

Regarding `O=[N+]([O-])c1ccc(S(=O)(=O)N2CCN(c3ncccc3C(F)(F)F)CC2)cc1`, the concentration for half-maximal inhibition (IC50) stood at 37 nM in series [1], 311 nM in series [2] and 922 nM in series [3].

As for `O=S(=O)(c1cccc(C(F)(F)F)c1)N1CCN(c2ncccc2C(F)(F)F)CC1`, the concentration for half-maximal inhibition (IC50) was 64 nM in series [1], 53 nM in series [2] and more than 1000 nM in series [3].

Regarding `CC(C)(C)c1ccc(S(=O)(=O)N2CCN(c3ncccc3C(F)(F)F)CC2)cc1`, the remaining at 10 min in series [6] turned out to be 61%.

With `C[C@H]1CN(c2ncccc2C(F)(F)F)CCN1S(=O)(=O)c1ccc(C(C)(C)C)cc1`, the IC50 was 9 nM in series [1], 17 nM in series [2] and 569 nM in series [3].

As to `O=C(c1ccccc1)N1CCN(c2ncccc2C(F)(F)F)CC1`, the IC50 is 262 nM in series [1], more than 1000 nM in series [2] and more than 1000 nM in series [3].

As to `CCC1CN(c2ncccc2C(F)(F)F)CCN1S(=O)(=O)c1ccc(C(C)(C)C)cc1` (stereo not given), the IC50 in series [1] was 17 nM; in series [2] it was 6 nM; in series [3], more than 1000 nM.

As for `CC1CN(c2ncccc2C(F)(F)F)CCN1S(=O)(=O)c1ccc(C(C)(C)C)cc1` (stereo not given), the IC50 was determined as 9 nM in series [1], 4 nM in series [2] and 632 nM in series [3].

Consider `O=S(=O)(c1ccccc1)N1CCN(c2ncccc2C(F)(F)F)CC1`, for which the IC50 worked out at 45 nM in series [1], 122 nM in series [2] and 724 nM in series [3].

As to `O=S(=O)(c1cccc2ccccc12)N1CCN(c2ncccc2C(F)(F)F)CC1`, the IC50 in series [1] came out at 13 nM; in series [2], 80 nM; in series [3], 329 nM.

As to `Cc1ccc(S(=O)(=O)N2CCN(c3ccccn3)CC2)cc1`, the half-inhibitory concentration (IC50) in series [1], in series [2] and in series [3] was more than 1000 nM throughout.

With `Cc1ccc(S(=O)(=O)N2CCN(c3ncccc3C)CC2)cc1`, the IC50 in series [1] was 152 nM; in series [2], 240 nM; in series [3], more than 1000 nM.

Take `Cc1ccc(S(=O)(=O)N2CCN(c3ncccc3Cl)CC2)cc1`: the 50% inhibitory concentration (IC50) in series [1] was 117 nM; in series [2], 146 nM; in series [3] it was more than 1000 nM.

As to `Cc1ccc(S(=O)(=O)N2CCN(c3ncccc3C#N)CC2)cc1`, the 50% inhibitory concentration (IC50) was 628 nM in series [1] and more than 1000 nM in series [3].

As for `CC(C)(C)c1ccc(S(=O)(=O)N2CCN(c3ccccc3F)CC2)cc1`, the results for the concentration for half-maximal inhibition (IC50) in series [1], in series [2] and in series [3] were 106 nM, 98 nM and more than 1000 nM, respectively.

`COc1ccc(S(=O)(=O)N2CCN(c3ncccc3C(F)(F)F)CC2)cc1`: the values for the 50% inhibitory concentration (IC50) in series [1], in series [2] and in series [3] were 19 nM, 32 nM and 456 nM, respectively.

`N#Cc1ccc(S(=O)(=O)N2CCN(c3ncccc3C(F)(F)F)CC2)cc1`: the half-maximal inhibitory concentration (IC50) in series [1] is 50 nM; in series [2], 546 nM; in series [3], 978 nM.

On to `C[C@@H]1CN(c2ncccc2C(F)(F)F)CCN1S(=O)(=O)c1ccc(C(C)(C)C)cc1`, for which the half-maximal inhibitory concentration (IC50) worked out at 11 nM in series [1], 4 nM in series [2] and 762 nM in series [3].

For the origin of these results see ChEMBL document CHEMBL1145590, “Discovery and initial SAR of arylsulfonylpiperazine inhibitors of 11beta-hydroxysteroid dehydrogenase type 1 (11beta-HSD1)” (Bioorg Med Chem Lett, 2008).
